Activity, GI50 and inhibition data for one molecule are collected here from ChEMBL document CHEMBL3098105, “7,7'-Diazaindirubin--a small molecule inhibitor of casein kinase 2 in vitro and in cells” (Bioorg Med Chem, 2014).

Test [1] addresses Proto-oncogene tyrosine-protein kinase Src (Homo sapiens) (UniProt P12931). Nature of the test: Inhibition of SRC (unknown origin) assessed as residual activity at 1 uM relative to control.
In test [2] the target is Rho-associated protein kinase 2 (Homo sapiens) (UniProt O75116). Nature of the test: Inhibition of human ROCK-2 assessed as residual activity at 1 uM relative to control.
Chain of Rho-associated protein kinase 2 (Homo sapiens) (O75116 whole entry, looked up): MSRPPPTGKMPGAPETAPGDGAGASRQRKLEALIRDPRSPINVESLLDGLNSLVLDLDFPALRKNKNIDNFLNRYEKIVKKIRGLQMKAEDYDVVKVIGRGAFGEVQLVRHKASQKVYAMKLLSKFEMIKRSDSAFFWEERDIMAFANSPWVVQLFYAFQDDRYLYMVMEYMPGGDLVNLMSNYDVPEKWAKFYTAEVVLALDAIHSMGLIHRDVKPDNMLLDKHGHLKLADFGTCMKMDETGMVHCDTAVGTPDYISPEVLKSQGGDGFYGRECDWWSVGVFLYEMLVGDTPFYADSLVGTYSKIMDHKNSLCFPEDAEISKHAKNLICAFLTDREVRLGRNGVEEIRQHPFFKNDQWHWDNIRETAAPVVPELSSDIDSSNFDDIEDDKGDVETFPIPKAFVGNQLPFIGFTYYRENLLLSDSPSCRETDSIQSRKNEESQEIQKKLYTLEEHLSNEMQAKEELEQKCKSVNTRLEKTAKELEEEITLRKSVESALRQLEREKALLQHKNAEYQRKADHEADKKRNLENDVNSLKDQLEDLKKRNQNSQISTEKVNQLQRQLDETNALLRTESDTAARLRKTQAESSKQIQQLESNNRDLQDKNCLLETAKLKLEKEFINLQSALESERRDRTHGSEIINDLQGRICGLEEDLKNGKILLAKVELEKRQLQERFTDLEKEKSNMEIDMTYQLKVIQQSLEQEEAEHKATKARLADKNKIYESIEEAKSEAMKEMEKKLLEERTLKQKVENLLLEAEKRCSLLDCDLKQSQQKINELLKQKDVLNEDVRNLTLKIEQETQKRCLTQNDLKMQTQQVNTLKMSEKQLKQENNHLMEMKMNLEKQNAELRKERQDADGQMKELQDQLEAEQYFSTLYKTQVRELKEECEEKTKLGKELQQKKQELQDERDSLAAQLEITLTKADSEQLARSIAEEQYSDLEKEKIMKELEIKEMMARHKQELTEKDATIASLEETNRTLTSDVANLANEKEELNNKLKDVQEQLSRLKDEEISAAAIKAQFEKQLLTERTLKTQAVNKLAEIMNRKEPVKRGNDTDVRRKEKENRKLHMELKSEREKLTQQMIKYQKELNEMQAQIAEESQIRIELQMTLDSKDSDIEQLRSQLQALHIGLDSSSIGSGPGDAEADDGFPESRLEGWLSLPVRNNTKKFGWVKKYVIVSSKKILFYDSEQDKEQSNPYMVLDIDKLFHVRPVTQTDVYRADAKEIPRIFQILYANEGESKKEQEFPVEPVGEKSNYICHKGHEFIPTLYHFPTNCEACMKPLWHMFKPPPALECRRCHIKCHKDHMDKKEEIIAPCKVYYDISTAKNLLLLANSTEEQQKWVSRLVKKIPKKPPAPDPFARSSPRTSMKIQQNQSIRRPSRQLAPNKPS
The target in test [3] is Protein kinase C theta type (Homo sapiens) (UniProt Q04759). Nature of the test: Inhibition of human PKCtheta assessed as residual activity at 1 uM relative to control.
Test [4] relates to Ribosomal protein S6 kinase alpha-6 (Homo sapiens). Nature of the test: Inhibition of human Rsk4 assessed as residual activity at 1 uM relative to control.
In test [5] the target is Tyrosine-protein kinase Lck (Homo sapiens) (UniProt P06239). Nature of the test: Inhibition of human Lck assessed as residual activity at 1 uM relative to control.
Test [6] deals with Serine/threonine-protein kinase D1 (Homo sapiens) (UniProt Q15139). Nature of the test: Inhibition of human PKCmu assessed as residual activity at 1 uM relative to control.
Test [7] has as its target Tyrosine-protein kinase Mer (Homo sapiens) (UniProt Q12866). Nature of the test: Inhibition of human Mer assessed as residual activity at 1 uM relative to control.
The target of test [8] is Dual specificity mitogen-activated protein kinase kinase 4 (Mus musculus) (UniProt P47809). Nature of the test: Inhibition of mouse MKK4 assessed as residual activity at 1 uM relative to control.
Test [9] addresses Receptor-interacting serine/threonine-protein kinase 2 (Homo sapiens) (UniProt O43353). Nature of the test: Inhibition of human RIPK2 assessed as residual activity at 1 uM relative to control.
In test [10] the target is SRSF protein kinase 3 (Homo sapiens) (UniProt Q9UPE1). Nature of the test: Inhibition of human MSSK1 assessed as residual activity at 1 uM relative to control.
Chain of SRSF protein kinase 3 (Homo sapiens) (Q9UPE1 whole entry, the tested form may be a part): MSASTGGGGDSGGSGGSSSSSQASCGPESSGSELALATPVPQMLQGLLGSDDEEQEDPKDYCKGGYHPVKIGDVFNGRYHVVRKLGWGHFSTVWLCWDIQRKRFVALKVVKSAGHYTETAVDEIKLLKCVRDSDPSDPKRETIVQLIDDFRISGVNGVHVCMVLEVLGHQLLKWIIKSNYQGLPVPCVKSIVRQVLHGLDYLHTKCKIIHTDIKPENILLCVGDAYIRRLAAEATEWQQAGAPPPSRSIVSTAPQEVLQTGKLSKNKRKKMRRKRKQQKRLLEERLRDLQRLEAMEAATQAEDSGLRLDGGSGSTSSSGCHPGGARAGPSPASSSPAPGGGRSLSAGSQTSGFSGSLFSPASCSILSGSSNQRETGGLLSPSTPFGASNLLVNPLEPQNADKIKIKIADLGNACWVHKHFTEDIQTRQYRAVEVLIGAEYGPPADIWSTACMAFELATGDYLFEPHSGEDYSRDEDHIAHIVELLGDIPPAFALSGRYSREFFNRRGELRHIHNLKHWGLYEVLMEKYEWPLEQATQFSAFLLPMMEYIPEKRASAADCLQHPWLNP
The target in test [11] is PAS domain-containing serine/threonine-protein kinase (Homo sapiens) (UniProt Q96RG2). Nature of the test: Inhibition of human PASK assessed as residual activity at 1 uM relative to control.
Chain of PAS domain-containing serine/threonine-protein kinase (Homo sapiens) (Q96RG2 whole entry, the tested form may be a part): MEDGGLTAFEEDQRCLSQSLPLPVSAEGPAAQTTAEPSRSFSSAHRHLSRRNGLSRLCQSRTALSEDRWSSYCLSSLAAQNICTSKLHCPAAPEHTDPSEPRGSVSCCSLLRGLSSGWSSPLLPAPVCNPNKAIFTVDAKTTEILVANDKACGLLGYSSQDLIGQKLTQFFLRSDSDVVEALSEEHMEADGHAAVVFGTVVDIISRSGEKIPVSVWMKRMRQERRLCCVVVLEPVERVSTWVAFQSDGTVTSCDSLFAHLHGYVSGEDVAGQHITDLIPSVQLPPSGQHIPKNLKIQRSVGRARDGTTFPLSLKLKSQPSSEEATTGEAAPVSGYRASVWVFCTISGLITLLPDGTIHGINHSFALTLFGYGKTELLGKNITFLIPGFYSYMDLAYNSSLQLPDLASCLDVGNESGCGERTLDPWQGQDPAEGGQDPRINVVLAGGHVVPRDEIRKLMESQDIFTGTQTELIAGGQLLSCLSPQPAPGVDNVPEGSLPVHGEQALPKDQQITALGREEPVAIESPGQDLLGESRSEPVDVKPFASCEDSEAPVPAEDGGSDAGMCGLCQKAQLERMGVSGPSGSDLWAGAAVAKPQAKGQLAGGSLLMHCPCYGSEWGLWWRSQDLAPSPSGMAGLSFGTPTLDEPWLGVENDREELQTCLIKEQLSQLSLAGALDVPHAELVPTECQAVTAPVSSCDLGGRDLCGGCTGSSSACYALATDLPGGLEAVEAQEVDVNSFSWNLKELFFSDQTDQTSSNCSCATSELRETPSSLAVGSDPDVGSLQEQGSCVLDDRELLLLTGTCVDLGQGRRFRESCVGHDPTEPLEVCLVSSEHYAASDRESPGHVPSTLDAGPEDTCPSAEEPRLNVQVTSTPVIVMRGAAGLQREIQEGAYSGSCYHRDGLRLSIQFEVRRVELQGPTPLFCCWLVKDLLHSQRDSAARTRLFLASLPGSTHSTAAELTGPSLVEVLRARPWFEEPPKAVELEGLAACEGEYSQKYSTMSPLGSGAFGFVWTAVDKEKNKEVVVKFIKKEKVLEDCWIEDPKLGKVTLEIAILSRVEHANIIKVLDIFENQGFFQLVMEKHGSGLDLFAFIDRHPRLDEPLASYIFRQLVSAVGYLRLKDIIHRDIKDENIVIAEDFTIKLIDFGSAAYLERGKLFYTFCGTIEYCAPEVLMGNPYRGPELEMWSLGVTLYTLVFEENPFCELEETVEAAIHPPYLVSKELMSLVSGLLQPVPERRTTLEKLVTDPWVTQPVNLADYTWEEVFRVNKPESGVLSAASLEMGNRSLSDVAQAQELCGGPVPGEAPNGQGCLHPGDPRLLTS
In test [12] the target is Vascular endothelial growth factor receptor 2 (Homo sapiens) (UniProt P35968). Nature of the test: Inhibition of VEGF-R2 (unknown origin) assessed as residual activity at 1 uM relative to control.
Test [13] deals with Serine/threonine-protein kinase PAK 5 (Homo sapiens) (UniProt Q9P286). Nature of the test: Inhibition of human PAK5 assessed as residual activity at 1 uM relative to control.
Chain of Serine/threonine-protein kinase PAK 5 (Homo sapiens) (Q9P286 whole entry, looked up): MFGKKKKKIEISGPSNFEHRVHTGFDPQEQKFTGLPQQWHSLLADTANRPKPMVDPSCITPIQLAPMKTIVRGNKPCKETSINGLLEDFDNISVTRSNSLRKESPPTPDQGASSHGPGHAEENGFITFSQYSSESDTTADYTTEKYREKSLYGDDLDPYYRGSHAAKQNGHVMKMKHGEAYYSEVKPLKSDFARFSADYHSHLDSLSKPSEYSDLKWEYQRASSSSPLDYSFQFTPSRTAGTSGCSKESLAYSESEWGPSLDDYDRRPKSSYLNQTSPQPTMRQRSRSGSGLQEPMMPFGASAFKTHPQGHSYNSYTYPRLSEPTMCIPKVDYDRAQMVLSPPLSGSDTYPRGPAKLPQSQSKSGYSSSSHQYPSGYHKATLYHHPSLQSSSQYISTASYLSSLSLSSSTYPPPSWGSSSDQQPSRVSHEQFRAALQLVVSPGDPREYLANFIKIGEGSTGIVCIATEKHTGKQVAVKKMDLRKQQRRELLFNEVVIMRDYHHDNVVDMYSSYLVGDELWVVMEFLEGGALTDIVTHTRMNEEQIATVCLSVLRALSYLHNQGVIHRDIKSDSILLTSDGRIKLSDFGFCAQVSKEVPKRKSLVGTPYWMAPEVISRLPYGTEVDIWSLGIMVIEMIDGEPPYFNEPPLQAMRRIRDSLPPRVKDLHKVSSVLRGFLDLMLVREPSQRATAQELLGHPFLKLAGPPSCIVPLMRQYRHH
The target of test [14] is Tyrosine-protein kinase ITK/TSK (Homo sapiens) (UniProt Q08881). Nature of the test: Inhibition of human Itk assessed as residual activity at 1 uM relative to control.
A short description of test [15]: Antiproliferative activity against human NCI-ADR-RES cells after 3 days by sulforhodamine B assay. The format is functional. The note with it: 72 h. The gist of the method:
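Tested in the NCI 60 cell line panel. GI50 is the concentration giving 50% inhibition of cell growth, and values are the mean of two series of tests.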
For orientation: Sulforhodamine B stains cellular protein and so reports cell mass.

Test [16] deals with Tyrosine-protein kinase Fgr (Homo sapiens) (UniProt P09769). Nature of the test: Inhibition of human Fgr assessed as residual activity at 1 uM relative to control.
Test [17] concerns the target Ephrin type-B receptor 3 (Homo sapiens) (UniProt P54753). Nature of the test: Inhibition of human EphB3 assessed as residual activity at 1 uM relative to control.
The target of test [18] is Casein kinase II (Homo sapiens) (UniProt P67870+P68400+P19784). Nature of the test: Inhibition of CK2 in human MCF7 cells assessed as reduction of Akt phosphorylation at S473 at 1 uM after 30 mins by Western blot analysis. It is filed as cell-based. The gist of the method: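 MCF7 cells were grown at 37 °C and 5% CO2 in DMEM with 10% heat-inactivated FBS and penicillin/streptomycin. Cells were exposed to 1 µM for the indicated times, with DMSO as the untreated control. Extracts were made in urea lysis buffer, and 20–40 µg protein was run on 10% SDS–PAGE. Blots were probed with primary antibodies (1:1000, overnight, 4 °C) and read by ECL, with β-actin as loading control.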
(In general: In western blotting, separated proteins are transferred to a membrane and probed.)

Test [19] deals with Cyclin-dependent kinase 5/CDK5 activator 1 (Homo sapiens) (UniProt Q00535+Q15078). Nature of the test: Inhibition of CDK5/p35NCK (unknown origin) assessed as residual activity at 1 uM relative to control. The format is protein-complex assay.
For test [20], the target named is RAC-gamma serine/threonine-protein kinase (Homo sapiens) (UniProt Q9Y243). Nature of the test: Inhibition of human PKBgamma assessed as residual activity at 1 uM relative to control.
Test [21] concerns the target Mitogen-activated protein kinase 1 (Homo sapiens) (UniProt P28482). Nature of the test: Inhibition of human MAPK2 assessed as residual activity at 1 uM relative to control.
The target of test [22] is Inhibitor of nuclear factor kappa-B kinase subunit alpha (Homo sapiens) (UniProt O15111). Nature of the test: Inhibition of human IKKalpha assessed as residual activity at 1 uM relative to control.

Calls of active or inactive are those of the source. The calls are words filed in the database; no cut-off is given here.

Chain of Receptor-interacting serine/threonine-protein kinase 2 (Homo sapiens) (O43353 whole entry): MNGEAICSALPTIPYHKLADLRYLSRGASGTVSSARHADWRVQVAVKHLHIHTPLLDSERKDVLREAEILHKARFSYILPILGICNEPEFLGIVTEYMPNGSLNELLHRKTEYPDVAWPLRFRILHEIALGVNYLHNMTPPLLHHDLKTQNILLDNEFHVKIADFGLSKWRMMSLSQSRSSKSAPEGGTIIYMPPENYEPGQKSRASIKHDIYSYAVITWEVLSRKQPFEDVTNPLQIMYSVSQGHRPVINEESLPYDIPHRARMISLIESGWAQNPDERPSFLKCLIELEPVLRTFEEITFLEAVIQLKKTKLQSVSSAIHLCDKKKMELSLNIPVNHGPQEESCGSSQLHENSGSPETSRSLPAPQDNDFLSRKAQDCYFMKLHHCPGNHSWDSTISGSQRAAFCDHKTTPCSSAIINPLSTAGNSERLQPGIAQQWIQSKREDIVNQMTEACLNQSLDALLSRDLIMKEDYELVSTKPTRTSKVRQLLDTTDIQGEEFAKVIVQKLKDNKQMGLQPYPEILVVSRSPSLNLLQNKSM
Chain of Proto-oncogene tyrosine-protein kinase Src (Homo sapiens) (P12931 2-536 limits assumed): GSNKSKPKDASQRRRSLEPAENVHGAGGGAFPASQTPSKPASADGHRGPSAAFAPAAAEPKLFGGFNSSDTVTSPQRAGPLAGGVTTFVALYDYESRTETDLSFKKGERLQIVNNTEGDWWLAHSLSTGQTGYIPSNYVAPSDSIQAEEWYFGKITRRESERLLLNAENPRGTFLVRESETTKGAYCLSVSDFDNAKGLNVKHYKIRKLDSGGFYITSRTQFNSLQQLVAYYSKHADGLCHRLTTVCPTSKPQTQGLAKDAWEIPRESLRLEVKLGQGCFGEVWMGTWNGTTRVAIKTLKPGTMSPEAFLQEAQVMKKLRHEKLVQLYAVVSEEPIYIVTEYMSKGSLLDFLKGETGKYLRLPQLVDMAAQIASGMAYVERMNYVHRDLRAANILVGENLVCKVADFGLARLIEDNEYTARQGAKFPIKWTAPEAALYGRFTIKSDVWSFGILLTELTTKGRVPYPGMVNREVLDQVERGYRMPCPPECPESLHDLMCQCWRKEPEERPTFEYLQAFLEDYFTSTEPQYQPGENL

A word on the GI50: it is the concentration at which growth is held to half of that of the control. Read a low GI50 as greater sensitivity of the cells. On to `O=C1Nc2ncccc2/C1=C1/Nc2ncccc2C1=O`, for which the Activity in test [1] was 99%; in test [2], 114%; in test [3], 116%; in test [4] it was 122%; in test [5], 55%; in [6], 93%. The Activity in test [7] was 95%; in test [8], 110%; in test [9] it was 85%; in test [10], 73%; in test [11], 132%; in test [12], 93%. Further, the Activity in test [13] amounted to 61%; in test [14] it was 106%; in test [16], 114%; in test [17], 123%; in test [19], 106%; in test [20], 126%. Besides, the Activity in [21] was found to be 104%; in test [22], 99%. The molecule also showed a GI50 in test [15] of 1.39 µM. For the same molecule, the inhibition entry in test [18] was “Active”.
